Test system: Fibroblast
Experiment: Multiplex assay against human fibroblast
Type: toxicity, cell-based
How it was run: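 Cells were classed with CellPathfinder machine-learning gating, first as Hoechst high-intensity objects or normal cells, then (normal cells) as healthy, pyknosed or fragmented nuclei, and finally (pyknosed cells) as mitotic or apoptotic. Staining of live cells at seeding used Hoechst33342, BioTracker Green Microtubule Cytoskeleton Dye, MitoTracker Red and Annexin V Alexa Fluor 680, with imaging on a CQ1 microscope at 37°C and 5% CO2 after compound addition. Tubulin, mitochondrial-mass and membrane-permeability phenotypes are per cents of healthy-nucleus cells.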

[1] = 12 h, 1 µM, compound concentration 1 uM, replicate 1
[2] = 12 h, 1 µM, compound concentration 1 uM, replicate 2
[3] = 12 h, 10 µM, compound concentration 10 uM, replicate 1
[4] = 12 h, 10 µM, compound concentration 10 uM, replicate 2
[5] = 24 h, 1 µM, compound concentration 1 uM, replicate 1
[6] = 24 h, 1 µM, compound concentration 1 uM, replicate 2
[7] = 24 h, 10 µM, compound concentration 10 uM, replicate 1
[8] = 24 h, 10 µM, compound concentration 10 uM, replicate 2
[9] = 48 h, 1 µM, compound concentration 1 uM, replicate 1
[10] = 48 h, 1 µM, compound concentration 1 uM, replicate 2
[11] = 48 h, 10 µM, compound concentration 10 uM, replicate 1
[12] = 48 h, 10 µM, compound concentration 10 uM, replicate 2

CC[C@H]1OC(=O)[C@H](C)[C@@H](O[C@H]2C[C@@](C)(OC)[C@@H](O)[C@H](C)O2)[C@H](C)[C@@H](O[C@@H]2O[C@H](C)C[C@H](N(C)C)[C@H]2O)[C@@]2(C)CC(C)=C(O2)[C@H](C)[C@@H](O)[C@]1(C)O
Population Apoptotic (%) [1]: 37% | Population Fragmented Nuclei (%) [1]: 13% | Population Healthy Nuclei (%) [1]: 72% | Population Hoechst High Intensity Objects (%) [1]: 2% | Population Membrane Permeable-Phenotype (%) [1]: 0% | Population Mitochondria Different-Phenotype (%) [1]: 8% | Population Mitotic Cells (%) [1]: 62% | Population Normal (%) [1]: 97% | Population Pyknosed Nuclei (%) [1]: 13% | Population Tubulin-Different-Phenotype (%) [1]: 40% | Total Cell Count [1]: 176 | Population Apoptotic (%) [2]: 46% | Population Fragmented Nuclei (%) [2]: 23% | Population Healthy Nuclei (%) [2]: 57% | Population Hoechst High Intensity Objects (%) [2]: 3% | Population Membrane Permeable-Phenotype (%) [2]: 9% | Population Mitochondria Different-Phenotype (%) [2]: 6% | Population Mitotic Cells (%) [2]: 53% | Population Normal (%) [2]: 96% | Population Pyknosed Nuclei (%) [2]: 18% | Population Tubulin-Different-Phenotype (%) [2]: 53% | Total Cell Count [2]: 170 | Population Apoptotic (%) [3]: 48% | Population Fragmented Nuclei (%) [3]: 24% | Population Healthy Nuclei (%) [3]: 63% | Population Hoechst High Intensity Objects (%) [3]: 3% | Population Membrane Permeable-Phenotype (%) [3]: 0% | Population Mitochondria Different-Phenotype (%) [3]: 25% | Population Mitotic Cells (%) [3]: 52% | Population Normal (%) [3]: 96% | Population Pyknosed Nuclei (%) [3]: 12% | Population Tubulin-Different-Phenotype (%) [3]: 86% | Total Cell Count [3]: 205 | Population Apoptotic (%) [4]: 40% | Population Fragmented Nuclei (%) [4]: 41% | Population Healthy Nuclei (%) [4]: 33% | Population Hoechst High Intensity Objects (%) [4]: 4% | Population Membrane Permeable-Phenotype (%) [4]: 14% | Population Mitochondria Different-Phenotype (%) [4]: 11% | Population Mitotic Cells (%) [4]: 59% | Population Normal (%) [4]: 95% | Population Pyknosed Nuclei (%) [4]: 25% | Population Tubulin-Different-Phenotype (%) [4]: 73% | Total Cell Count [4]: 133 | Population Apoptotic (%) [5]: 52% | Population Fragmented Nuclei (%) [5]: 18% | Population Healthy Nuclei (%) [5]: 69% | Population Hoechst High Intensity Objects (%) [5]: 4% | Population Membrane Permeable-Phenotype (%) [5]: 0% | Population Mitochondria Different-Phenotype (%) [5]: 7% | Population Mitotic Cells (%) [5]: 47% | Population Normal (%) [5]: 95% | Population Pyknosed Nuclei (%) [5]: 12% | Population Tubulin-Different-Phenotype (%) [5]: 45% | Total Cell Count [5]: 173 | Population Apoptotic (%) [6]: 46% | Population Fragmented Nuclei (%) [6]: 29% | Population Healthy Nuclei (%) [6]: 52% | Population Hoechst High Intensity Objects (%) [6]: 3% | Population Membrane Permeable-Phenotype (%) [6]: 7% | Population Mitochondria Different-Phenotype (%) [6]: 5% | Population Mitotic Cells (%) [6]: 53% | Population Normal (%) [6]: 96% | Population Pyknosed Nuclei (%) [6]: 17% | Population Tubulin-Different-Phenotype (%) [6]: 36% | Total Cell Count [6]: 176 | Population Apoptotic (%) [7]: 52% | Population Fragmented Nuclei (%) [7]: 22% | Population Healthy Nuclei (%) [7]: 69% | Population Hoechst High Intensity Objects (%) [7]: 2% | Population Membrane Permeable-Phenotype (%) [7]: 0% | Population Mitochondria Different-Phenotype (%) [7]: 37% | Population Mitotic Cells (%) [7]: 47% | Population Normal (%) [7]: 97% | Population Pyknosed Nuclei (%) [7]: 8% | Population Tubulin-Different-Phenotype (%) [7]: 89% | Total Cell Count [7]: 199 | Population Apoptotic (%) [8]: 46% | Population Fragmented Nuclei (%) [8]: 40% | Population Healthy Nuclei (%) [8]: 39% | Population Hoechst High Intensity Objects (%) [8]: 1% | Population Membrane Permeable-Phenotype (%) [8]: 8% | Population Mitochondria Different-Phenotype (%) [8]: 12% | Population Mitotic Cells (%) [8]: 53% | Population Normal (%) [8]: 98% | Population Pyknosed Nuclei (%) [8]: 20% | Population Tubulin-Different-Phenotype (%) [8]: 81% | Total Cell Count [8]: 127 | Population Apoptotic (%) [9]: 55% | Population Fragmented Nuclei (%) [9]: 17% | Population Healthy Nuclei (%) [9]: 71% | Population Hoechst High Intensity Objects (%) [9]: 3% | Population Membrane Permeable-Phenotype (%) [9]: 0% | Population Mitochondria Different-Phenotype (%) [9]: 9% | Population Mitotic Cells (%) [9]: 44% | Population Normal (%) [9]: 96% | Population Pyknosed Nuclei (%) [9]: 11% | Population Tubulin-Different-Phenotype (%) [9]: 57% | Total Cell Count [9]: 168 | Population Apoptotic (%) [10]: 56% | Population Fragmented Nuclei (%) [10]: 32% | Population Healthy Nuclei (%) [10]: 54% | Population Hoechst High Intensity Objects (%) [10]: 2% | Population Membrane Permeable-Phenotype (%) [10]: 7% | Population Mitochondria Different-Phenotype (%) [10]: 5% | Population Mitotic Cells (%) [10]: 43% | Population Normal (%) [10]: 97% | Population Pyknosed Nuclei (%) [10]: 13% | Population Tubulin-Different-Phenotype (%) [10]: 56% | Total Cell Count [10]: 173 | Population Apoptotic (%) [11]: 84% | Population Fragmented Nuclei (%) [11]: 24% | Population Healthy Nuclei (%) [11]: 68% | Population Hoechst High Intensity Objects (%) [11]: 8% | Population Membrane Permeable-Phenotype (%) [11]: 0% | Population Mitochondria Different-Phenotype (%) [11]: 40% | Population Mitotic Cells (%) [11]: 15% | Population Normal (%) [11]: 91% | Population Pyknosed Nuclei (%) [11]: 6% | Population Tubulin-Different-Phenotype (%) [11]: 91% | Total Cell Count [11]: 216 | Population Apoptotic (%) [12]: 58% | Population Fragmented Nuclei (%) [12]: 43% | Population Healthy Nuclei (%) [12]: 47% | Population Hoechst High Intensity Objects (%) [12]: 7% | Population Membrane Permeable-Phenotype (%) [12]: 6% | Population Mitochondria Different-Phenotype (%) [12]: 8% | Population Mitotic Cells (%) [12]: 41% | Population Normal (%) [12]: 92% | Population Pyknosed Nuclei (%) [12]: 9% | Population Tubulin-Different-Phenotype (%) [12]: 78% | Total Cell Count [12]: 139

Source: ChEMBL document CHEMBL5058577, “EUbOPEN Chemogenomics Library 2 (Multiplex)” (2022)
